The species entered for assay [1] is Homo sapiens. Briefly: Relative potency for human mineralocorticoid and progesterone receptors.
The target of assay [2] is T1, Progesterone receptor (Homo sapiens, UniProt P06401).
T1 sequence (P06401 whole entry): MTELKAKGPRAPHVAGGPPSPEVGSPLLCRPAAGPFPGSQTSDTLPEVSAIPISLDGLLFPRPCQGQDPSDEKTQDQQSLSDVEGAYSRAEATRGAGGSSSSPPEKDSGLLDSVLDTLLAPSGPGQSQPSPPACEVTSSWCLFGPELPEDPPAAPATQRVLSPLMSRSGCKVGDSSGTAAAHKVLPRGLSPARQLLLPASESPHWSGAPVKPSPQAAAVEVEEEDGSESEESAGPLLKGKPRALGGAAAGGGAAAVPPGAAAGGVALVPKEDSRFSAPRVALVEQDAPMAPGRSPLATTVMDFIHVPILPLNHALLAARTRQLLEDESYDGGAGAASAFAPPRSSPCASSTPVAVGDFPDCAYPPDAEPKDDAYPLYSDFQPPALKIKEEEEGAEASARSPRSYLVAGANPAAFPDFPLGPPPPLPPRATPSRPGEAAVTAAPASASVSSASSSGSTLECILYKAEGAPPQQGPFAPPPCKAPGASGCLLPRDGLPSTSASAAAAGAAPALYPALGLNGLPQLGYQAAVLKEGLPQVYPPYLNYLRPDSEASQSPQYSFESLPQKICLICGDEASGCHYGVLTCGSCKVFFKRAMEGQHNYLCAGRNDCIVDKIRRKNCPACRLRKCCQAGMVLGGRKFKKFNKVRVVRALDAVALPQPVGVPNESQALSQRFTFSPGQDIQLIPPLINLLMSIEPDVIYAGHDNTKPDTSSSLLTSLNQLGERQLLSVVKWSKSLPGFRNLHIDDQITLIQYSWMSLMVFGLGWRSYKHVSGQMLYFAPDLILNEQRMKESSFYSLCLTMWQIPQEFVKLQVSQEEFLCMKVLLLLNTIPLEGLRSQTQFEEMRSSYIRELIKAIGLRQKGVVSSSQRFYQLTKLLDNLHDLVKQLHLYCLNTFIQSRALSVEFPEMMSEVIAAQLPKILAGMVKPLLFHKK
Briefly: Agonistic activity against human progesterone receptor in CV-1 cells. The class given is functional, cell-based.

The target of assay [3] is T2, Progesterone receptor (Homo sapiens) (UniProt P06401).
T2 sequence (whole entry): T1 sequence (P06401 whole entry)
Briefly: Percent agonistic effect towards human progesterone receptor in CV-1 cells. It counts as functional, cell-based.

The species entered for assay [4] is Homo sapiens. Description: Relative potency for human glucocorticoid and progesterone receptors.
In assay [5] the target is T3, Estrogen receptor (Homo sapiens, UniProt Q92731+P03372).
The target of assay [6] is T1, Progesterone receptor. Description: Agonistic activity against human progesterone receptor in T47D breast cancer cells. The class given is functional, cell-based.
Assay [7] has as its target T4, Glucocorticoid receptor (Homo sapiens, UniProt P04150).
T4 sequence (P04150 whole entry): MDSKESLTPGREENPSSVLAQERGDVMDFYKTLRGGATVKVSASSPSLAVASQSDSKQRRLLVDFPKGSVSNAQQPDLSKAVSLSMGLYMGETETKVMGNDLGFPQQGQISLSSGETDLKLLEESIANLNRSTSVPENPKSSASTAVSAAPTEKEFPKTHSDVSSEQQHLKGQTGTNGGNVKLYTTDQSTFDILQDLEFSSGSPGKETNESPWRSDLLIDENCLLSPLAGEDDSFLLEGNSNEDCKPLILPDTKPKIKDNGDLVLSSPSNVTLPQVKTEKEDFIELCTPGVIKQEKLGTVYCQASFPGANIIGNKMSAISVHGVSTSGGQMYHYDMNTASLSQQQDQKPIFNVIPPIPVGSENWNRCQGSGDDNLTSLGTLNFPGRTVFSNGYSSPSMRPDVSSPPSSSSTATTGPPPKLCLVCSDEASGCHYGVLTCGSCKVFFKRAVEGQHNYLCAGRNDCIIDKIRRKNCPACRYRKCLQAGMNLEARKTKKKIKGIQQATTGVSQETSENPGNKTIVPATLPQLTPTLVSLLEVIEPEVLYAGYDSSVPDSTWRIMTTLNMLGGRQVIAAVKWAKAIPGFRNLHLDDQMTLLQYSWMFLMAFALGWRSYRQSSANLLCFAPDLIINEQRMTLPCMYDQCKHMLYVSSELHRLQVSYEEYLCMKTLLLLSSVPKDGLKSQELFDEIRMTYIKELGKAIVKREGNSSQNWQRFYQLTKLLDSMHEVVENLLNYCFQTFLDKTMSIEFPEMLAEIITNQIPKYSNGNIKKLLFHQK

For assay [8], the species on record is Homo sapiens. Briefly: Relative potency for human androgen and progesterone receptors.
For assay [9], the target named is T5, Androgen receptor (Homo sapiens, UniProt P10275).
T5 sequence (P10275 whole entry): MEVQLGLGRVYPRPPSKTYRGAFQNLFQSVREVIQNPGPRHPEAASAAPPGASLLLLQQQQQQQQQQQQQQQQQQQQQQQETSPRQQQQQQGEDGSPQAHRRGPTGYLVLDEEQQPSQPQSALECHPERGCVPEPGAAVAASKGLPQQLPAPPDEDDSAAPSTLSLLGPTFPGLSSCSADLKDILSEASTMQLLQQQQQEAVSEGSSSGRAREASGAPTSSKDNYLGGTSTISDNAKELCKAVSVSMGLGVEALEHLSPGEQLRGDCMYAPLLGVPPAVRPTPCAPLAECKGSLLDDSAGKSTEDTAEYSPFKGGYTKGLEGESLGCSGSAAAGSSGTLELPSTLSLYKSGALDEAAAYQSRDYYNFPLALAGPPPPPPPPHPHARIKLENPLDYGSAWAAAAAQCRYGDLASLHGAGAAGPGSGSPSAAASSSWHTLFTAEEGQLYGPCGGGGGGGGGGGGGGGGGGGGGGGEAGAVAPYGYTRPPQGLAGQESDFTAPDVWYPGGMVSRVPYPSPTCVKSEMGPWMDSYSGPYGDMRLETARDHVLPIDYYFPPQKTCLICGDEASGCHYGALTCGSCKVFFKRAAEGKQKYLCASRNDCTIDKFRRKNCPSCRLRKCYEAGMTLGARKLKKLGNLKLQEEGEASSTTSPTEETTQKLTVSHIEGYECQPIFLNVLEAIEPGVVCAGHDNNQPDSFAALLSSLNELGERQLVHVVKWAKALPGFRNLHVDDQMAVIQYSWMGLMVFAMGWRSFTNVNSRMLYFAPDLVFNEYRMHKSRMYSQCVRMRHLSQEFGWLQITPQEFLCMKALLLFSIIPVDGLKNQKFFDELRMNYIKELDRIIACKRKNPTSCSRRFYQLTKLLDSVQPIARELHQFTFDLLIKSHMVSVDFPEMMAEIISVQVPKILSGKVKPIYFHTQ

The target in assay [10] is T2, Progesterone receptor (Homo sapiens). Description: Percent agonistic effect towards human progesterone receptor in T47D breast cancer cells. The class given is functional, cell-based.
Assay [11] deals with T4, Glucocorticoid receptor. Briefly: Inhibition of Dexamethasone binding to human glucocorticoid receptor expressed in baculovirus […] cells.
The species named for assay [12] is Homo sapiens. Briefly: Relative potency for human estrogen and progesterone receptors.
The target in assay [13] is T5, Androgen receptor. Briefly: biochemical.
Assay [14] addresses T1, Progesterone receptor. Briefly: Binding affinity towards human progesterone receptor A isoform using progesterone as radioligand.
The target of assay [15] is T3, Estrogen receptor. Description: Antagonistic efficacy against human estrogen receptor. The class given is functional. Summed up: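 Cotransfection LUC reporter assay for hER. Antagonist efficacy is the % maximal inhibition of a standard agonist (estradiol is the reference agonist for hER) applied at its EC50.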

The values below come from ChEMBL document CHEMBL1145087 (J Med Chem, 2003).

With `CC1=CC(C)(C)Nc2ccc3c(c21)/C(=C/c1ccco1)Oc1ccc(F)cc1-3`, the Ratio is greater than 1000 in [1], 64 in assay [4], 152 in assay [8] and 749 in assay [12]. Besides, the EC50 (as a rule, the concentration giving half of the maximal effect) in assay [2] worked out at 1.7 nM; in assay [6], 21 nM. The Efficacy amounted to 138% in assay [3], 64% in assay [10] and 51% in [15]. For the same molecule, the values for the IC50 in assay [5], in assay [7] and in assay [9] were 1273 nM, 109 nM and 258 nM, respectively. Further, the results for the Ki in assay [11], in assay [13] and in [14] were 140 nM, greater than 1000 nM and 4.7 nM, respectively.

On to `CC1=CC(C)(C)Nc2ccc3c(c21)/C(=C/c1ccccc1N(C)C)Oc1ccc(F)cc1-3`, for which the Ratio is greater than 1000 in assay [1], 119 in assay [4], 556 in [8] and greater than 1000 in [12]. For the same molecule, the values for the EC50 in assay [2] and in assay [6] were 2.7 nM and 26 nM, respectively. Moreover, the Efficacy came out at 172% in assay [3] and 59% in [10]. Further, the IC50 (in general, the point on the concentration scale where inhibition reaches its midpoint) turned out to be 320 nM in assay [7] and 1500 nM in assay [9]. In addition, the Ki (commonly a measure of affinity in units of concentration, obtained from inhibition or displacement) amounted to 493 nM in [11], 819 nM in assay [13] and 1.2 nM in [14].

Take `COc1ccccc1/C=C1\Oc2ccc(F)cc2-c2ccc3c(c21)C(C)=CC(C)(C)N3`: the Ratio in [1] was greater than 1000; in [4], 97; in assay [8], greater than 1000; in [12], greater than 1000. For the same molecule, the Efficacy is 154% in [3], 40% in assay [10] and 34% in [15]. Further, the results for the IC50 in assay [5] and in assay [7] were 1885 nM and 90 nM, respectively. In assay [6], the EC50 amounted to 8 nM. Moreover, the Ki in assay [11] is 277 nM; in [13], 439 nM; in assay [14] it was 3.8 nM.
